Experimental data from ChEMBL document CHEMBL5154945, “Discovery and Optimization of Pyrrolopyrimidine Derivatives as Selective Disruptors of the Perinucleolar Compartment, a Marker of Tumor Progression toward Metastasis” (J Med Chem, 2022).
pIC50: −log10 of the molar value.

Legend:
[1] = system: PC-3M; assay: Anticancer activity in human PC-3M cells expressing PTB/GFP fusion protein assessed as perinucleolar compartment disassembly and measured after 24 hrs by Hoechst 33342 staining based microscopic method; format: functional, cell-based; settings: for IC50: read-out: pIC50 (converted); for pIC50: read-out: IC50
Summary of the method: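 Imaged by high-content microscopy. Nuclei with PNC spots ≥3 and >0 scored positive. PNC prevalence % = PNC-positive nuclei/total nuclei ×100, normalized to DMSO (0% activity) and 0% PNC (−100%). IC50 from concentration-response.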

[2] = Permeability of the compound at pH 7.4 incubated for 30 mins by UV plate reader based PAMPA assay; settings: for permeability: pampa, pH 7.4, 0.5 h; for Papp at 0.5 h: PAMPA, pH 7.4
[3] = Microsomal stability in CD1 mouse liver microsomes assessed as half life measured upto 60 mins in presence of NADPH by LC-MS analysis; settings: for t1/2: mouse, microsomes, 1 h; for half-life at 1 h: CD1, mouse, liver microsomes

IC50 [1] [µM] | permeability [2] | t1/2 [3] [min] | pIC50 [1] | Papp at 0.5 h [2] [×10⁻⁶ cm/s] | half-life at 1 h [3] [min] | Structure (SMILES)
0.501 | > 1000 10^-6 cm/s | 28.8 |  |  |  | N=c1c2c(-c3ccccc3)c(-c3ccccc3)n(Cc3ccccc3)c2ncn1[C@@H]1CCCC[C@H]1O (relative stereo)
10.7 | > 1000 10^-6 cm/s | 6.9 |  |  |  | N=c1c2c(-c3ccccc3)c(-c3ccccc3)n(CCc3ccccc3)c2ncn1CC1CCOC1 (configuration not stated)
 | > 1000 10^-6 cm/s |  | < 4.70 |  |  | COc1ccc(-c2c(-c3ccc(OC)cc3)n(Cc3ccccc3)c3ncn([C@H]4CC[C@H](OC)CC4)c(=N)c23)cc1
3.16 | > 1000 10^-6 cm/s | 9 |  |  |  | N=c1c2c(-c3ccccc3)c(-c3ccccc3)n(Cc3ccccc3)c2ncn1CCCCCO
23.4 | > 1000 10^-6 cm/s | 4.3 |  |  |  | CCOC(CCCn1cnc2c(c(-c3ccccc3)c(-c3ccccc3)n2Cc2ccccc2)c1=N)OCC
10.7 | > 1000 10^-6 cm/s | 7.1 |  |  |  | N=c1c2c(-c3ccccc3)c(-c3ccccc3)n(Cc3ccccc3)c2ncn1CC1CCOCC1
1.1 |  |  |  |  |  | CO[C@H]1CC[C@H](n2cnc3c(c(-c4ccccc4)c(-c4ccccc4)n3Cc3ccc(OC(F)(F)F)cc3)c2=N)CC1
 | 1683.3 10^-6 cm/s | 26.9 | < 4.70 |  |  | Cc1c(C)n(Cc2ccccc2)c2ncn(C3CCOCC3)c(=N)c12
0.955 |  | 4.3 | 5.57 |  |  | N=c1c2c(-c3ccccc3)c(-c3ccccc3)n(CCc3ccccc3)c2ncn1C[C@@H]1CCCC[C@H]1O (relative stereo)
 |  |  | < 4.70 | 7.2 | 113 | N=c1c2c(-c3ccccc3)c(-c3ccccc3)n(Cc3ccccc3)c2ncn1CC1COC1
 | < 1 10^-6 cm/s |  | < 4.70 |  | 120 | Cc1c(C)n(Cc2ccccc2)c2ncn([C@H]3CC[C@H](O)CC3)c(=N)c12
0.832 | > 1000 10^-6 cm/s | 68 |  |  |  | N=c1c2c(-c3ccccc3)c(-c3ccccc3)n(CC3CC3)c2ncn1C1CCOCC1
23.4 | > 1000 10^-6 cm/s | 14 |  |  |  | N=c1c2c(-c3ccccc3)c(-c3ccccc3)n(Cc3ccccc3)c2ncn1CCCN1CCN(c2ccccc2)CC1
 |  |  | < 4.70 |  |  | N=c1c2c3c(n(CCc4ccccc4)c2ncn1C1CCOCC1)CCCC3
33.9 | > 1000 10^-6 cm/s | 16.3 |  |  |  | N=c1c2c(-c3ccccc3)c(-c3ccccc3)n(CC3CC3)c2ncn1CC1CCOCC1
7.94 | > 1000 10^-6 cm/s | 8.4 |  |  |  | N=c1c2c(-c3ccccc3)c(-c3ccccc3)n(CCc3ccccc3)c2ncn1CC1CCCO1 (configuration not stated)
8.51 | > 1000 10^-6 cm/s | 9.4 |  |  |  | COc1ccc(Cn2c(-c3ccccc3)c(-c3ccccc3)c3c(=N)n(CC4CCCO4)cnc32)cc1 (configuration not stated)
 | > 1000 10^-6 cm/s | 58.7 | < 4.70 |  |  | COc1ccc(-c2c(-c3ccc(OC)cc3)n(Cc3ccccc3)c3ncn(C4CCOCC4)c(=N)c23)cc1
0.251 |  |  |  |  |  | CO[C@H]1CC[C@H](n2cnc3c(c(-c4ccccc4)c(-c4ccccc4)n3Cc3ccccc3)c2=N)CC1

IC50 [1] [µM] | permeability [2] | t1/2 [3] [min] | pIC50 [1] | Papp at 0.5 h [2] [×10⁻⁶ cm/s] | half-life at 1 h [3] [min] | Structure (SMILES)
 |  |  | < 4.70 |  |  | CCO/C=N/c1c(C#N)c(-c2ccccc2)c(-c2ccccc2)n1Cc1ccccc1
 | > 1000 10^-6 cm/s | 29.2 | < 4.70 |  |  | COc1ccc(-c2c(-c3ccc(OC)cc3)n(Cc3ccccc3)c3ncn([C@@H]4CCCC[C@H]4O)c(=N)c23)cc1 (mixture of isomers)
 |  |  | < 4.70 |  |  | OCCCNc1ncnc2c1c(-c1ccccc1)c(-c1ccccc1)n2Cc1ccccc1
 | 204.6 10^-6 cm/s | 86.5 | < 4.70 |  |  | N=c1c2c3c(n(CCc4ccccc4)c2ncn1[C@H]1CC[C@H](O)CC1)CCCC3
4.47 |  |  | 5.35 | > 1000 | 6.6 | N=c1c2c(-c3ccccc3)c(-c3ccccc3)n(CCc3ccccc3)c2ncn1CCCCO
26.9 | > 1000 10^-6 cm/s |  |  |  |  | N=c1c2c(-c3ccccc3)c(-c3ccccc3)n(CC3CCCCC3)c2ncn1CCCO
0.933 | > 1000 10^-6 cm/s | 17.4 |  |  |  | N=c1c2c(-c3ccccc3)c(-c3ccccc3)n(Cc3ccccc3)c2ncn1C[C@@H]1CCCC[C@H]1CO (relative stereo)
1.32 | > 1000 10^-6 cm/s | 32.6 |  |  |  | N=c1c2c(-c3ccccc3)c(-c3ccccc3)n(CCc3ccccc3)c2ncn1CCO
10.7 | > 1000 10^-6 cm/s | 5.3 |  |  |  | N=c1c2c(-c3ccccc3)c(-c3ccccc3)n(Cc3ccccc3)c2ncn1CC1CCOC1 (configuration not stated)
 | < 1 10^-6 cm/s | 26.7 |  |  |  | N=c1c2c(-c3ccccc3)c(-c3ccccc3)n(Cc3ccc(S(N)(=O)=O)cc3)c2ncn1CCCO
4.27 | > 1000 10^-6 cm/s | 7.7 |  |  |  | N=c1c2c(-c3ccccc3)c(-c3ccccc3)n(Cc3ccccc3)c2ncn1CCCCO
 |  |  | < 4.70 | 883 | 4.5 | N=c1c2c3c(n(CCc4ccccc4)c2ncn1CCCO)CCCC3
9.33 | > 1000 10^-6 cm/s | 6.5 |  |  |  | N=c1c2c(-c3ccccc3)c(-c3ccccc3)n(Cc3ccccc3)c2ncn1CC1CCCO1 (configuration not stated)
4.37 | > 1000 10^-6 cm/s |  |  |  |  | N=c1c2c(-c3ccccc3)c(-c3ccccc3)n(Cc3ccc(OC(F)(F)F)cc3)c2ncn1CCCO
 |  |  | < 4.70 | > 1000 |  | COc1ccc(-c2c(-c3ccc(OC)cc3)n(Cc3ccccc3)c3ncn(CCCO)c(=N)c23)cc1
 |  |  | < 4.70 |  |  | O[C@H]1CC[C@H](Nc2ncnc3c2c(-c2ccccc2)c(-c2ccccc2)n3Cc2ccccc2)CC1
 | > 1000 10^-6 cm/s | 73.2 | < 4.70 |  |  | COc1ccc(-c2c(-c3ccc(OC)cc3)n(Cc3ccccc3)c3ncn(CCO)c(=N)c23)cc1
 | 1737 10^-6 cm/s | 3 | < 4.70 |  |  | N=c1c2c(-c3ccccc3)cn(Cc3ccccc3)c2ncn1Cc1ccco1
10 | > 1000 10^-6 cm/s | 14.5 | 6.02 |  |  | N=c1c2c(-c3ccccc3)c(-c3ccccc3)n(CCc3ccccc3)c2ncn1C1CCOCC1

IC50 [1] [µM] | permeability [2] | t1/2 [3] [min] | pIC50 [1] | Papp at 0.5 h [2] [×10⁻⁶ cm/s] | half-life at 1 h [3] [min] | Structure (SMILES)
25.1 | 1196.9 10^-6 cm/s | 12.1 | 4.60 |  |  | COc1ccc(CCn2cnc3c(c(-c4ccccc4)c(-c4ccccc4)n3Cc3ccccc3)c2=N)cc1OC
2 |  |  |  |  |  | N=c1c2c(-c3ccccc3)c(-c3ccccc3)n(CC3CCCCC3)c2ncn1C1CCOCC1
 | 164.7 10^-6 cm/s |  | < 4.70 |  |  | N=c1c2c(-c3ccccc3)c(-c3ccccc3)n(Cc3ccccc3)c2ncn1CCN
2.82 |  |  | 5.55 | > 1000 | 31.1 | COc1ccc(Cn2c(-c3ccccc3)c(-c3ccccc3)c3c(=N)n(CCO)cnc32)cc1
 | < 1 10^-6 cm/s | 5.5 | < 4.70 |  |  | N=c1c2c(-c3ccccc3)c(-c3ccccc3)n(Cc3ccccc3)c2ncn1[C@H](CO)Cc1ccccc1
 | 196 10^-6 cm/s |  | < 4.70 |  |  | COc1ccc(-c2c(-c3ccc(OC)cc3)n(Cc3ccccc3)c3ncn([C@H]4CC[C@H](O)CC4)c(=N)c23)cc1
9.33 | > 1000 10^-6 cm/s | 9.5 |  |  |  | COCCn1cnc2c(c(-c3ccccc3)c(-c3ccccc3)n2Cc2ccccc2)c1=N
 | 1270.9 10^-6 cm/s | 9.2 | < 4.70 |  |  | N=c1c2c(-c3ccccc3)cn(Cc3ccccc3)c2ncn1CCO
3.39 | 1246.89 10^-6 cm/s |  |  |  | 120 | N=c1c2c(-c3ccccc3)c(-c3ccccc3)n(Cc3ccc(OC(F)(F)F)cc3)c2ncn1[C@H]1CC[C@@H](O)CC1
2.75 |  |  |  |  |  | N=c1c2c(-c3ccccc3)c(-c3ccccc3)n(CC3CCCCC3)c2ncn1[C@H]1CC[C@H](O)CC1
 | > 1000 10^-6 cm/s | 16.5 | < 4.70 |  |  | COc1ccc(-c2c(-c3ccc(OC)cc3)n(Cc3ccccc3)c3ncn(CC4CCOC4)c(=N)c23)cc1 (configuration not stated)
 | 606 10^-6 cm/s | 6.4 | < 4.70 |  |  | C[C@H]([C@@H](O)c1ccccc1)n1cnc2c(c(-c3ccccc3)c(-c3ccccc3)n2Cc2ccccc2)c1=N
5.01 |  | 32.2 |  |  |  | N=c1c2c(-c3ccccc3)c(-c3ccccc3)n(Cc3ccccc3)c2ncn1C1CCN(Cc2ccccc2)CC1
 | > 1000 10^-6 cm/s | 2.9 | < 4.70 |  |  | COc1ccc(CCn2cnc3c(c(-c4ccccc4)cn3Cc3ccccc3)c2=N)cc1OC
0.158 | > 1000 10^-6 cm/s |  |  |  | 120 | COc1ccc(Cn2c(-c3ccccc3)c(-c3ccccc3)c3c(=N)n([C@H]4CC[C@H](O)CC4)cnc32)cc1
1.17 |  | 70 |  | > 1000 |  | N=c1c2c(-c3ccccc3)c(-c3ccccc3)n(Cc3ccc(S(N)(=O)=O)cc3)c2ncn1C1CCOCC1
 | 327.5 10^-6 cm/s | 11.2 | < 4.70 |  |  | N#Cc1c(-c2ccccc2)c(-c2ccccc2)n(Cc2ccccc2)c1/N=C/N[C@H]1CC[C@H](O)CC1
 |  |  | < 4.70 |  |  | N=c1c2c(-c3ccc4c(c3)OCO4)c(-c3ccc4c(c3)OCO4)n(Cc3ccccc3)c2ncn1C1CCOCC1
0.174 |  |  |  |  |  | COc1ccc(Cn2c(-c3ccccc3)c(-c3ccccc3)c3c(=N)n(C4CCOCC4)cnc32)cc1
